Experimental data collected from several papers.
Each line is one published result; the experiments were not run side by side.
gag-pol integrase: Gag-Pol polyprotein, integrase (gag-pol, Human immunodeficiency virus 1, UniProt P12497)
PPARA: Peroxisome proliferator-activated receptor alpha (PPARA, Homo sapiens, UniProt Q07869)
Tumor necrosis factor receptor superfamily member 9: Tumor necrosis factor receptor superfamily member 9 (Homo sapiens, UniProt Q07011)

Structure (SMILES) | target | assay | test system | conditions | endpoint | result
CC(C)C[C@H](NC(=O)[C@H](Cc1ccccc1)NC(=O)[C@H](Cc1ccc(O)cc1)NC(=O)CNC(=O)[C@H](CCCCN)NC(=O)[C@H](CO)NC(=O)[C@H](CCC(N)=O)NC(=O)CNC(=O)[C@@H](NC(=O)[C@H](CO)NC(=O)[C@@H]1CCCN1C(=O)[C@H](CO)NC(=O)[C@H](CCC(N)=O)NC(=O)[C@H](Cc1ccc(O)cc1)NC(=O)[C@H](CCC(=O)O)NC(=O)[C@H](C)NC(=O)[C@H](CCCCN)NC(=O)[C@@H](N)Cc1ccccc1)C(C)C)C(=O)N[C@@H](Cc1ccccc1)C(=O)N[C@@H](CCCNC(=N)N)C(=O)N1CCC[C@H]1C(=O)N[C@@H](CCCNC(=N)N)C(=O)N[C@@H](CC(N)=O)C(N)=O | Neuromedin-U receptor 2 (NMUR2, Homo sapiens, UniProt Q9GZQ4) | ligand displacement, radioligand |  | cell membranes | IC50 | 4e-05 µM
O=C(O)[C@H](Cc1ccccc1)NC(=O)C1(c2ccc3ccccc3c2)CCN(Cc2ccccc2)CC1 | gag-pol integrase | enzyme activity, inhibitor, TR-FRET |  |  | IC50 | 353 µM
CC(c1ccccc1)n1cc(-c2ncccn2)c(=O)[nH]c1=O (stereo not drawn) | Hepatocyte growth factor receptor (MET, Homo sapiens, UniProt P08581) | binding |  |  | Kd | 2.51 µM
[Cd+2] | Protein phosphatase 1A (PPM1A, Homo sapiens, UniProt P35813, D239A) | enzyme activity, inhibitor, absorbance |  | pH 8 | Ki | 5.22 µM
Cc1cc(SCc2sc(-c3ccc(C(F)(F)F)c(F)c3)nc2C)ccc1OCC(=O)O | PPARA | reporter gene, antagonist, luciferase |  |  | IC50 | 37.4 µM
CC(=O)N[C@@H](CC(C)C)C(=O)N[C@@H](CC(C)C)C(=O)N[C@@H](CC(C)C)C(=O)N[C@@H](CCCN=C(N)N)C(=O)N[C@H](C(=O)N[C@@H](CCCCN)C(=O)N[C@@H](CCCN=C(N)N)C(N)=O)C(C)C | Proprotein convertase subtilisin/kexin type 7 (Homo sapiens, UniProt Q16549) | enzyme activity, inhibitor |  |  | Ki | 1.52 µM
CCCC[C@@H]1NC(=O)[C@H](Cc2ccc(O)cc2)NC(=O)[C@@H]2CCCN2C(=O)[C@H](CC(=O)O)NC(=O)[C@H](C)NC(=O)[C@H](Cc2ccccc2)NC(=O)[C@@H]2CSCCC(=O)N3CN(CN(C3)C(=O)CCSC[C@@H](C(=O)N[C@@H](C)C(N)=O)NC1=O)C(=O)CCSC[C@H](NC(C)=O)C(=O)N[C@@H](CC(C)(C)C)C(=O)N1CCC[C@H]1C(=O)N[C@@H](CCC(=O)O)C(=O)N[C@H](CCCCNC(=O)CCc1cn(CCOCCOCCOCCOCCOCCC(=O)NCCCC[C@H]3NC(=O)[C@H](Cc4cccc5ccccc45)NC(=O)[C@@H]4CCCN4C(=O)[C@@H](NC(C)=O)CSCCC(=O)N4CN5CN(C4)C(=O)CCSC[C@H](NC3=O)C(=O)N[C@@H](CCSC)C(=O)N[C@@H](CCCCNC(=N)N)C(=O)N[C@@H](Cc3c[nH]cn3)C(=O)N[C@@H](Cc3c[nH]c4ccccc34)C(=O)N[C@@H](CO)C(=O)N[C@@H]([C@@H](C)O)C(=O)N3CCC[C@H]3C(=O)N3C[C@H](O)C[C@H]3C(=O)N[C@@H](Cc3c[nH]c4ccccc34)C(=O)N[C@H](C(N)=O)CSCCC5=O)nn1)C(=O)N1CCC[C@H]1C(=O)N[C@@H](Cc1ccc(O)cc1)C(=O)N2 | Tumor necrosis factor receptor superfamily member 9 | binding, SPR |  |  | Kd | 0.0032 µM
O=C(O)[C@H](Cc1ccc2ccccc2c1)NC(=O)C1(c2ccc(-c3ccccc3)cc2)CCN(CCC(F)(F)F)CC1 | gag-pol integrase | enzyme activity, inhibitor, TR-FRET |  |  | IC50 | 93.5 µM
CCCC[C@@H]1NC(=O)[C@H](Cc2ccc(O)cc2)NC(=O)[C@@H]2CCCN2C(=O)[C@H](CC(=O)O)NC(=O)[C@H](C)NC(=O)[C@H](Cc2ccccc2)NC(=O)[C@@H]2CSCCC(=O)N3CN(CN(C3)C(=O)CCSC[C@@H](C(=O)N[C@@H](CNC(=O)CCOCCOCCOCCOCCOCCn3cc(CCC(=O)N[C@H]4CSCCC(=O)N5CN6CN(C5)C(=O)CCSC[C@H](NC(=O)[C@@H](CC(=O)O)NC(=O)[C@H](Cc5cccc7ccccc57)NC(=O)[C@@H]5CCCN5C4=O)C(=O)N[C@@H](CCSC)C(=O)N[C@@H](CCCCNC(=N)N)C(=O)N[C@@H](CC(=O)O)C(=O)N[C@@H](Cc4c[nH]c5ccccc45)C(=O)N[C@@H](CO)C(=O)N[C@@H]([C@@H](C)O)C(=O)N4CCC[C@H]4C(=O)N4C[C@H](O)C[C@H]4C(=O)N[C@@H](Cc4c[nH]c5ccccc45)C(=O)N[C@H](C(N)=O)CSCCC6=O)nn3)C(N)=O)NC1=O)C(=O)CCSC[C@H](NC(C)=O)C(=O)N[C@@H](CC(C)(C)C)C(=O)N1CCC[C@H]1C(=O)N[C@@H](CCC(=O)O)C(=O)N[C@H](C)C(=O)N1CCC[C@H]1C(=O)N[C@@H](Cc1ccc(O)cc1)C(=O)N2 | Tumor necrosis factor receptor superfamily member 9 | binding, SPR |  |  | Kd | 0.0034 µM
Clc1ccc(N2CCN(Cc3c[nH]c4ncccc34)CC2)cc1 | D(2) dopamine receptor (Drd2, Rattus norvegicus, UniProt P61169) | ligand displacement, radioligand |  | cell membranes | Ki | 0.656 µM
O=C(O)CCC(c1ccccc1)(c1ccccc1)c1ccccc1 | Kinesin-like protein KIF11 (KIF11, Homo sapiens, UniProt P52732) | ATPase activity, inhibitor |  |  | IC50 | > 28 µM
O=C(O)C(F)(F)C(F)(F)C(F)(F)C(F)(F)C(F)(F)C(F)(F)C(F)(F)F | PPARA | reporter gene, agonist, luciferase |  |  | EC50 | 9.5 µM
CCCC[C@@H]1NC(=O)[C@H](Cc2ccc(O)cc2)NC(=O)[C@@H]2CCCN2C(=O)[C@H](CC(N)=O)NC(=O)[C@H](C)NC(=O)[C@H](Cc2ccccc2)NC(=O)[C@@H]2CSCCC(=O)N3CN(CN(C3)C(=O)CCSC[C@H](NC(C)=O)C(=O)N[C@@H](CC(C)(C)C)C(=O)N3CCC[C@H]3C(=O)N[C@@H](CCC(=O)O)C(=O)N[C@H](CCCCNC(=O)CCc3cn(CCOCCOCCOCCOCCOCCC(=O)N[C@H]4CSCCC(=O)N5CN6CN(C5)C(=O)CCSC[C@H](NC(=O)[C@@H](CC(=O)O)NC(=O)[C@H](Cc5cccc7ccccc57)NC(=O)[C@@H]5CCCN5C4=O)C(=O)N[C@@H](CCSC)C(=O)N[C@@H](CCCCNC(=N)N)C(=O)N[C@@H](CC(=O)O)C(=O)N[C@@H](Cc4c[nH]c5ccccc45)C(=O)N[C@@H](CO)C(=O)N[C@@H]([C@@H](C)O)C(=O)N4CCC[C@H]4C(=O)N4C[C@H](O)C[C@H]4C(=O)N[C@@H](Cc4c[nH]c5ccccc45)C(=O)N[C@H](C(N)=O)CSCCC6=O)nn3)C(=O)N3CCC[C@H]3C(=O)N[C@@H](Cc3ccc(O)cc3)C(=O)N2)C(=O)CCSC[C@@H](C(N)=O)NC1=O | Tumor necrosis factor receptor superfamily member 9 | binding, SPR |  |  | Kd | 0.878 µM
Cc1c(C2(c3ccc(C(F)(F)F)nc3)CC2)c[nH]c1C(=O)NC(C)c1nc[nH]n1 (stereo not drawn) | Cytochrome P450 2D6 (CYP2D6, Homo sapiens, UniProt P10635) | enzyme activity, inhibitor | human, liver microsomes |  | IC50 | 17 µM
O=S(=O)(O)C(F)(F)C(F)(F)OC(F)(C(F)(F)F)C(F)(F)OC(F)C(F)(F)F (stereo not drawn) | PPARA | reporter gene, agonist, luciferase |  |  | EC50 | 24 µM
